Data set [1] in a line: Chemical stability assessed as formation of compound 2 in pH 7.4 phosphate buffer in presence of 5 mM GSH for 60 mins at 37 degC at 10 uM by UV chromatography. Format: physicochemical. The note with it: pH 7.4, 1 h. Put shortly: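 Test compound at 10 µM in 0.1 M phosphate buffer, pH 7.4, with or without 5 mM GSH, 60 min at 37 °C in a shaking water bath open to air. Stopped with ice-cold acetonitrile containing 0.1% formic acid, then centrifuged. Supernatant analyzed by LC–MS/MS and UV (300 nm) on a C18 column with an ammonium formate/acetonitrile gradient.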

For data set [2], the system named is Liver microsomes. Kind of data set: Metabolic stability in human liver microsomes assessed as formation of compound at 10 uM in presence of 5 mM GSH and 1.3 mM NADPH by UV chromatography. Format: ADME, Microsome. Put shortly: (§1)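 Test compound at 10 µM with 5 mM GSH in human liver microsomes (NADPH-supplemented or not), human liver cytosol, or human placental GST. Incubated 60 min at 37 °C in a shaking water bath open to air; microsomal and cytosolic reactions started by adding the matrix. Controls lacked NADPH and/or GSH. Quenched with ice-cold acetonitrile containing 0.1% formic acid, then centrifuged. Supernatant analyzed by LC–MS/MS with UV detection at 300 nm.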

Data set [3] concerns Liver microsomes. Kind of data set: Metabolic stability in human liver microsomes assessed as formation of compound at 10 uM in presence of 5 mM GSH and in absence of NADPH by UV chromatography. Format: ADME, Microsome. The procedure, abridged: as §1
A general note: Microsomes from liver hold many membrane-bound enzymes, among them those of drug oxidation.

Data set [4] in a line: Metabolic stability in human liver cytosol assessed as formation of compound at 10 uM in presence of 5 mM GSH and 1.3 mM NADPH by UV chromatography. Type of data set: ADME. The procedure, abridged:
as §1

Data set [5] in a line: Metabolic stability in presence of human placental GST assessed as formation of compound at 10 uM in presence of 5 mM GSH and 1.3 mM NADPH by UV chromatography. Type of data set: ADME. The procedure, abridged:
as §1

Consider `Cc1cnc(NC(=O)[C@H](CC2CCCC2)n2ccccc2=O)cn1`, for which the Stability entry (in data set [1]; in the data set with Liver microsomes [2]; in the data set on Liver microsomes [3]; in data set [4]; in data set [5]) was “Stable” in each case.

Consider `Cc1cnc(NC(=O)[C@H](CC2CCCC2)n2cc(S(C)(=O)=O)ccc2=O)cn1`, for which the Stability result (in data set [1]; in the data set on Liver microsomes [2]; in the data set on Liver microsomes [3]; in data set [4]; in data set [5]) was “Stable” in each case.

For the compound `Cc1cnc(NC(=O)[C@H](CC2CCCC2)n2cccc(S(C)(=O)=O)c2=O)cn1`, the Stability entry (in data set [1]; with Liver microsomes [2]; in the data set with Liver microsomes [3]; in data set [4]; in data set [5]) was “Stable” throughout.

Turning to `Cc1cnc(NC(=O)[C@H](CC2CCCC2)n2ccc(S(C)(=O)=O)cc2=O)cn1`, the Stability entry (in data set [1]; in the data set on Liver microsomes [2]; in the data set on Liver microsomes [3]; in data set [4]; in data set [5]) was “Unstable” in each case.

On to `Cc1cnc(NC(=O)[C@H](CC2CCCC2)n2ccc(Br)cc2=O)cn1`, for which the Stability result is given as “Stable” in data set [1]; “Stable” with Liver microsomes [2]; “Stable” in the data set on Liver microsomes [3]; “Unstable” in data set [4]; “Unstable” in data set [5].

Values taken from ChEMBL document CHEMBL1268876, “Intrinsic electrophilicity of the 4-methylsulfonyl-2-pyridone scaffold in glucokinase activators: role of glutathione-S-transferases and in vivo quantitation of a glutathione conjugate in rats” (Bioorg Med Chem Lett, 2010).
